Test results: ChEMBL document CHEMBL3853327 (J Med Chem, 2016)

Assays:
[1] = Selectivity index, ratio of CC50 for human mock-infected MT4 cells to EC50 for HIV1 RES056 harboring reverse transcriptase K103N/Y181C double mutant infected in human MT4 cells; format: toxicity, cell-based; settings: MT4 cells (mock-infected for CC50, HIV-1 infected for EC50)
In short: (§1)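 Selectivity index is CC50/EC50. CC50 is the concentration that reduces OD540 of mock-infected MT-4 cells by 50% in the 5-day MTT assay. EC50 is the 50% protection from virus-induced cytopathicity, measured in parallel on infected wells.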

[2] = tested on: Human immunodeficiency virus 1; assay: Antiviral activity against HIV1 3B harboring reverse transcriptase L100I mutant infected in human MT4 cells assessed as protection against virus induced cytotoxicity after 5 days by MTT assay; format: functional, cell-based; settings: Human immunodeficiency virus 1, 3B, MT4, 120 h
In short: (§2)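 MTT cytopathicity assay in MT-4 cells (6 × 10^5 cells/mL). Compounds serially diluted 5-fold in triplicate wells, run in parallel on infected and mock-infected cells. Virus added at 100−300 CCID50 per well. Viability read spectrophotometrically at 540 and 690 nm after 5 days, using the median OD of three wells. EC50 is the concentration giving 50% protection from viral cytopathogenicity.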

[3] = tested on: Human immunodeficiency virus 1; assay: Potency index, ratio of ETV EC50 to compound EC50 for HIV1 3B harboring reverse transcriptase F227L/V106A double mutant infected in human MT4 cells; format: functional
[4] = AUC (0 to infinity) in Sprague-Dawley rat plasma at 16 mg/kg administered through oral gavage measured at 5 mins to 24 hrs post dosing by LC/MS analysis; format: ADME, organism-based; set-up: dose 16 mg/kg, time infinity, route oral; settings: in vivo
In short: (§3)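 Male Sprague-Dawley rats, ten randomly split into two groups (n = 5), single gavage dose of 8 or 16 mg·kg−1 in PEG 400/normal saline (70/30, V/V). Jugular sinus blood into heparinized tubes at 5 min to 24 h; plasma separated at 2200g for 8 min, stored −20 °C. Methanol precipitation with internal standard, LC-MS quantitation against plasma standard curves. Parameters reported as mean ± SD.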

[5] = Inhibition of recombinant wild type HIV1 reverse transcriptase using DIG-dUTP/biotin-dUTP/dTTP assessed as suppression of biotin-dUTP incorporation after 1 hr by ELISA; set-up: species or system Human immunodeficiency virus 1
In short: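 Recombinant WT HIV-1 RT in a Roche colorimetric kit: template plus DIG-dUTP, biotin-dUTP and dTTP, ±inhibitor, 1 h at 37 °C. Product captured on streptavidin plate 1 h at 37 °C, anti-DIG-POD 1 h at 37 °C, ABTS developed at 25 °C, read at OD405. IC50 is the concentration inhibiting biotin-dUTP incorporation by 50%.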

[6] = MRT (0 to t) in Sprague-Dawley rat plasma at 16 mg/kg administered through oral gavage measured at 5 mins to 24 hrs post dosing by LC/MS analysis; format: ADME, organism-based; in short: as §3
[7] = MRT (0 to infinity) in Sprague-Dawley rat plasma at 16 mg/kg administered through oral gavage measured at 5 mins to 24 hrs post dosing by LC/MS analysis; format: ADME, organism-based; in short: as §3
[8] = tested on: Human immunodeficiency virus 1; assay: Fold resistance, ratio of EC50 for HIV1 3B harboring reverse transcriptase K103N mutant infected in human MT4 cells to EC50 for wild type HIV1 3B harboring reverse transcriptase infected in human MT4 cells; format: functional
In short: (§4)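 Fold resistance is the EC50 against the mutant HIV-1 strain divided by the EC50 against WT IIIB. Both EC50s come from the MT-4 MTT cytoprotection assay (5-day read, 100−300 CCID50 inoculum).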

[9] = tested on: Human immunodeficiency virus 1; assay: Antiviral activity against HIV1 3B harboring reverse transcriptase F227L/V106A double mutant infected in human MT4 cells assessed as protection against virus induced cytotoxicity after 5 days by MTT assay; format: functional, cell-based; settings: Human immunodeficiency virus 1, 3B, MT4, 120 h; in short: as §2
[10] = tested on: Human immunodeficiency virus 1; assay: Antiviral activity against HIV1 3B harboring reverse transcriptase Y181C mutant infected in human MT4 cells assessed as protection against virus induced cytotoxicity after 5 days by MTT assay; format: functional, cell-based; settings: Human immunodeficiency virus 1, 3B, MT4, 120 h
In short: as §2, with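 “wells.” for “wells. EC50 is the concentration giving 50% protection from viral cytopathogenicity.”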

[11] = Selectivity index, ratio of CC50 for human mock-infected MT4 cells to EC50 for HIV1 3B harboring reverse transcriptase L100I mutant infected in human MT4 cells; format: toxicity, cell-based; settings: MT4 cells (mock-infected for CC50, HIV-1 infected for EC50); in short: as §1
[12] = tested on: Human immunodeficiency virus 1; assay: Fold resistance, ratio of EC50 for HIV1 3B harboring reverse transcriptase Y188L mutant infected in human MT4 cells to EC50 for wild type HIV1 3B harboring reverse transcriptase infected in human MT4 cells; format: functional; in short: as §4
Mus musculus = assay: Acute toxicity in Kunming mouse assessed as mortality at 2000 mg/kg, ig after 1 week; format: organism-based; settings: in vivo, po, 168 h
In short: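 Kunming mice (18−22 g), fasted 12 h, then given a single intragastric dose suspended in PEG-400 (100 or 200 mg·mL−1 for 1000 or 2000 mg·kg−1). Six mice per dose group, half male and half female. Deaths and body-weight gain followed for 1 week.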

[13] = Cytotoxicity against human mock-infected MT4 cells assessed as reduction in cell viability after 5 days by MTT assay; format: toxicity, cell-based
In short: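 Mock-infected MT-4 cells (6 × 10^5 cells/mL at seeding) with serial 5-fold compound dilutions in triplicate wells. Viability read by MTT after 5 days, absorbance at 540 and 690 nm, median OD of three wells. CC50 is the concentration reducing OD540 of mock-infected cells by 50%.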

[14] = AUMC (0 to infinity) in Sprague-Dawley rat plasma at 16 mg/kg administered through oral gavage measured at 5 mins to 24 hrs post dosing by LC/MS analysis; format: ADME, organism-based; settings: in vivo; in short: as §3
[15] = tested on: Human immunodeficiency virus 1; assay: Antiviral activity against HIV1 3B harboring reverse transcriptase K103N mutant infected in human MT4 cells assessed as protection against virus induced cytotoxicity after 5 days by MTT assay; format: functional, cell-based; settings: Human immunodeficiency virus 1, 3B, MT4, 120 h; in short: as §2
[16] = Apparent volume of distribution during terminal phase in Sprague-Dawley rat plasma at 16 mg/kg administered through oral gavage measured at 5 mins to 24 hrs post dosing by LC/MS analysis; format: ADME, organism-based; settings: read-out: Vz/F; in short: as §3
[17] = MRT (0 to infinity) in Sprague-Dawley rat plasma at 8 mg/kg administered through oral gavage measured at 5 mins to 24 hrs post dosing by LC/MS analysis; format: ADME, organism-based; in short: as §3
[18] = Selectivity index, ratio of CC50 for human mock-infected MT4 cells to EC50 for HIV1 3B harboring reverse transcriptase E138K mutant infected in human MT4 cells; format: toxicity, cell-based; settings: MT4 cells (mock-infected for CC50, HIV-1 infected for EC50); in short: as §1
[19] = Antiviral activity against HIV2 ROD harboring reverse transcriptase infected in human MT4 cells assessed as protection against virus induced cytotoxicity after 5 days by MTT assay; format: functional, cell-based, Human immunodeficiency virus type 2 (ISOLATE ROD); settings: Human immunodeficiency virus 2, MT4, 120 h; in short: as §2
[20] = tested on: Human immunodeficiency virus 1; assay: Antiviral activity against wild type HIV1 3B harboring reverse transcriptase infected in human MT4 cells assessed as protection against virus induced cytotoxicity after 5 days by MTT assay; format: functional, cell-based; settings: Human immunodeficiency virus 1, 3B, MT4, 120 h
In short: as §2, with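 “wells.” for “wells. EC50 is the concentration giving 50% protection from viral cytopathogenicity.”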

[21] = Apparent half life in Sprague-Dawley rat plasma at 16 mg/kg administered through oral gavage measured at 5 mins to 24 hrs post dosing by LC/MS analysis; format: ADME, organism-based; settings: in vivo; in short: as §3
[22] = tested on: Human immunodeficiency virus 1; assay: Potency index, ratio of ETV EC50 to compound EC50 for HIV1 3B harboring reverse transcriptase YI88L mutant infected in human MT4 cells; format: functional

## Cc1cc(C#N)cc(C)c1Oc1nc(NC2CCN(Cc3ccc(S(N)(=O)=O)cc3)CC2)nc2ccsc12
[1]
  selectivity ratio: 53500
[2]
  EC50: 3.4 nM
[3]
  Ratio EC50: 7
[4]
  AUC: 1756.7 ng·h/mL
[5]
  IC50: 300 nM
[6]
  MRT last: 3.25 h
[7]
  MRT inf: 4.16 h
[8]
  Ratio EC50: <3
[9]
  EC50: 4.2 nM
[10]
  EC50: 3.2 nM
[11]
  selectivity ratio: > 159000
[12]
  Ratio EC50: <3
Mus musculus
  Activity: Non-Toxic
[13]
  CC50 at 120 h: > 228000 nM
[14]
  AUMC: 7215.795 ug/L.hr
[15]
  EC50: 2.9 nM
[16]
  Vd/F: 50.1 L/kg
[17]
  MRT inf: 3.84 h
[18]
  selectivity ratio: > 75800
[19]
  EC50: ≥ 228000 nM
[20]
  EC50: 1.4 nM
[21]
  t1/2(app): 3.6 h
[22]
  Ratio EC50: 7
